Measurements taken from PMC3349182 (British Journal of Cancer, 2012).

Tested on: patients with advanced, refractory solid tumours
Assay: Phase I dose escalation: toxicity
Format: in vivo, human
Conditions: for Abdominal pain (all grades), n patients / Anorexia (all grades), % of patients / Anorexia (all grades), n patients / Constipation (all grades), n patients / Diarrhoea (all grades), n patients / Dry skin (all grades), % of patients / Dry skin (all grades), n patients / Dysphonia (all grades), % of patients / Dysphonia (all grades), n patients / Fatigue (all grades), % of patients / Fatigue (all grades), n patients / Headache (all grades), n patients / Hypertension (all grades), n patients / Hypertension Grade 1, % of patients / Hypertension Grade 1, n patients / Hypertension Grade 2, % of patients / Hypertension Grade 2, n patients / Hypertension Grade 3, % of patients / Lethargy (all grades), % of patients / Lethargy (all grades), n patients / Nausea (all grades), n patients / Proteinuria (all grades), n patients / Proteinuria Grade 1, % of patients / Proteinuria Grade 1, n patients / Proteinuria Grade 2, % of patients / Proteinuria Grade 2, n patients / Proteinuria Grade 3, % of patients / Stomatitis (all grades), n patients / Vomiting (all grades), n patients / Abdominal pain (all grades), % of patients / Constipation (all grades), % of patients / Hypertension Grade 3, n patients / Proteinuria Grade 3, n patients / Vomiting (all grades), % of patients / Headache (all grades), % of patients / Hypertension (all grades), % of patients / Nausea (all grades), % of patients / Proteinuria (all grades), % of patients / Stomatitis (all grades), % of patients: treatment-related
Procedure, shortened: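 Oral dosing was once daily in 28-day cycles, escalating by an accelerated design from 0.2 mg/day. Toxicity was graded by NCI CTC v3.0. During cycle 1, patients had weekly examination, blood pressure, full blood count, biochemistry and urinalysis, plus ECGs on days 1 and 8. DLT covered drug-related toxicity in cycle 1: grade ⩾3 toxicity, repeated grade 2 toxicity needing dose reduction, or <75% of planned dose given. The MTD was the highest dose with ≤1/6 patients having a DLT, and 12 more patients were treated at the MTD.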

COc1cc2nccc(Oc3ccc(NC(=O)NC4CC4)c(Cl)c3)c2cc1C(N)=O [E7080]
13: Dose modifications required, n patients (at the MTD of 25 mg)
14: Nausea (all grades), n patients (25 mg (n=24)) | Anorexia (all grades), n patients (Total (n=82)) | Constipation (all grades), n patients (Total (n=82))
26%: Proteinuria (all grades), % of patients (Total (n=82))
8%: Proteinuria Grade 3, % of patients (25 mg (n=24))
25 mg: Maximum tolerated dose (MTD) (oral, once-daily continuous schedule, 28-day cycles)
0%: Proteinuria Grade 1, % of patients (25 mg (n=24)) | Abdominal pain (all grades), % of patients (32 mg (n=7)) | Hypertension Grade 2, % of patients (32 mg (n=7)) | Proteinuria Grade 1, % of patients (32 mg (n=7)) | Abdominal pain (all grades), % of patients (0.2–6.4 mg (n=21)) | Dysphonia (all grades), % of patients (0.2–6.4 mg (n=21)) | Headache (all grades), % of patients (0.2–6.4 mg (n=21)) | Hypertension Grade 2, % of patients (0.2–6.4 mg (n=21)) | Proteinuria Grade 1, % of patients (0.2–6.4 mg (n=21)) | Proteinuria Grade 3, % of patients (0.2–6.4 mg (n=21)) | Proteinuria Grade 1, % of patients (12–20 mg (n=30)) | Proteinuria Grade 1, % of patients (Total (n=82))
5: Anorexia (all grades), n patients (25 mg (n=24)) | Fatigue (all grades), n patients (25 mg (n=24)) | Proteinuria Grade 2, n patients (25 mg (n=24)) | Anorexia (all grades), n patients (12–20 mg (n=30)) | Lethargy (all grades), n patients (12–20 mg (n=30)) | Nausea (all grades), n patients (12–20 mg (n=30))
well tolerated: Tolerability (doses up to 25 mg per day, oral, daily continuous dosing)
16: Dry skin (all grades), n patients (Total (n=82))
32%: Stomatitis (all grades), % of patients (Total (n=82))
40%: Hypertension (all grades), % of patients (12–20 mg (n=30)) | Hypertension (all grades), % of patients (Total (n=82))
46%: Dry skin (all grades), % of patients (25 mg (n=24)) | Dysphonia (all grades), % of patients (25 mg (n=24)) | Hypertension Grade 2, % of patients (25 mg (n=24))
21: Proteinuria (all grades), n patients (Total (n=82))
13%: Hypertension Grade 3, % of patients (25 mg (n=24)) | Dysphonia (all grades), % of patients (12–20 mg (n=30)) | Headache (all grades), % of patients (Total (n=82))
21%: Anorexia (all grades), % of patients (25 mg (n=24)) | Fatigue (all grades), % of patients (25 mg (n=24)) | Proteinuria Grade 2, % of patients (25 mg (n=24))
9: Lethargy (all grades), n patients (25 mg (n=24)) | Abdominal pain (all grades), n patients (Total (n=82))
49%: Dose modifications required, % of patients (all doses)
8: Constipation (all grades), n patients (25 mg (n=24)) | Vomiting (all grades), n patients (25 mg (n=24)) | Nausea (all grades), n patients (0.2–6.4 mg (n=21)) | Diarrhoea (all grades), n patients (12–20 mg (n=30)) | Proteinuria (all grades), n patients (12–20 mg (n=30))
3: Dysphonia (all grades), n patients (32 mg (n=7)) | Nausea (all grades), n patients (32 mg (n=7)) | Proteinuria (all grades), n patients (32 mg (n=7)) | Lethargy (all grades), n patients (0.2–6.4 mg (n=21)) | Proteinuria (all grades), n patients (0.2–6.4 mg (n=21)) | Proteinuria Grade 2, n patients (0.2–6.4 mg (n=21)) | Constipation (all grades), n patients (12–20 mg (n=30)) | Dry skin (all grades), n patients (12–20 mg (n=30)) | Hypertension Grade 3, n patients (12–20 mg (n=30)) | Vomiting (all grades), n patients (12–20 mg (n=30))
18%: Fatigue (all grades), % of patients (Total (n=82)) | Proteinuria Grade 2, % of patients (Total (n=82))
4: Diarrhoea (all grades), n patients (32 mg (n=7)) | Hypertension (all grades), n patients (32 mg (n=7)) | Stomatitis (all grades), n patients (32 mg (n=7)) | Diarrhoea (all grades), n patients (0.2–6.4 mg (n=21)) | Dysphonia (all grades), n patients (12–20 mg (n=30))
40: Dose modifications required, n patients (all doses)
5%: Dry skin (all grades), % of patients (0.2–6.4 mg (n=21)) | Hypertension Grade 1, % of patients (0.2–6.4 mg (n=21)) | Hypertension Grade 3, % of patients (0.2–6.4 mg (n=21)) | Stomatitis (all grades), % of patients (0.2–6.4 mg (n=21))
38%: Lethargy (all grades), % of patients (25 mg (n=24)) | Nausea (all grades), % of patients (0.2–6.4 mg (n=21))
23%: Fatigue (all grades), % of patients (12–20 mg (n=30)) | Hypertension Grade 2, % of patients (12–20 mg (n=30)) | Lethargy (all grades), % of patients (Total (n=82)) | Vomiting (all grades), % of patients (Total (n=82))
7%: Haematological toxicities, % of patients (all grades, all doses) | Abdominal pain (all grades), % of patients (12–20 mg (n=30)) | Headache (all grades), % of patients (12–20 mg (n=30)) | Hypertension Grade 1, % of patients (12–20 mg (n=30)) | Proteinuria Grade 3, % of patients (12–20 mg (n=30)) | Hypertension Grade 1, % of patients (Total (n=82)) | Proteinuria Grade 3, % of patients (Total (n=82))
11: Dry skin (all grades), n patients (25 mg (n=24)) | Dysphonia (all grades), n patients (25 mg (n=24)) | Hypertension Grade 2, n patients (25 mg (n=24)) | Headache (all grades), n patients (Total (n=82))
0: Proteinuria Grade 1, n patients (25 mg (n=24)) | Abdominal pain (all grades), n patients (32 mg (n=7)) | Hypertension Grade 2, n patients (32 mg (n=7)) | Proteinuria Grade 1, n patients (32 mg (n=7)) | Abdominal pain (all grades), n patients (0.2–6.4 mg (n=21)) | Dysphonia (all grades), n patients (0.2–6.4 mg (n=21)) | Headache (all grades), n patients (0.2–6.4 mg (n=21)) | Hypertension Grade 2, n patients (0.2–6.4 mg (n=21)) | Proteinuria Grade 1, n patients (0.2–6.4 mg (n=21)) | Proteinuria Grade 3, n patients (0.2–6.4 mg (n=21)) | Proteinuria Grade 1, n patients (12–20 mg (n=30)) | Proteinuria Grade 1, n patients (Total (n=82))
37%: Nausea (all grades), % of patients (Total (n=82))
11%: Abdominal pain (all grades), % of patients (Total (n=82)) | Hypertension Grade 3, % of patients (Total (n=82))
7: Abdominal pain (all grades), n patients (25 mg (n=24)) | Headache (all grades), n patients (25 mg (n=24)) | Proteinuria (all grades), n patients (25 mg (n=24)) | Vomiting (all grades), n patients (0.2–6.4 mg (n=21)) | Fatigue (all grades), n patients (12–20 mg (n=30)) | Hypertension Grade 2, n patients (12–20 mg (n=30))
18: Dysphonia (all grades), n patients (Total (n=82)) | Hypertension Grade 2, n patients (Total (n=82))
1: Hypertension Grade 1, n patients (25 mg (n=24)) | Constipation (all grades), n patients (32 mg (n=7)) | Dry skin (all grades), n patients (32 mg (n=7)) | Fatigue (all grades), n patients (32 mg (n=7)) | Proteinuria Grade 2, n patients (32 mg (n=7)) | Vomiting (all grades), n patients (32 mg (n=7)) | Dry skin (all grades), n patients (0.2–6.4 mg (n=21)) | Hypertension Grade 1, n patients (0.2–6.4 mg (n=21)) | Hypertension Grade 3, n patients (0.2–6.4 mg (n=21)) | Stomatitis (all grades), n patients (0.2–6.4 mg (n=21))
54%: Dose modifications required, % of patients (at the MTD of 25 mg)
20%: Proteinuria Grade 2, % of patients (12–20 mg (n=30)) | Stomatitis (all grades), % of patients (12–20 mg (n=30)) | Dry skin (all grades), % of patients (Total (n=82))
2: Anorexia (all grades), n patients (32 mg (n=7)) | Headache (all grades), n patients (32 mg (n=7)) | Hypertension Grade 1, n patients (32 mg (n=7)) | Hypertension Grade 3, n patients (32 mg (n=7)) | Lethargy (all grades), n patients (32 mg (n=7)) | Proteinuria Grade 3, n patients (32 mg (n=7)) | Anorexia (all grades), n patients (0.2–6.4 mg (n=21)) | Constipation (all grades), n patients (0.2–6.4 mg (n=21)) | Fatigue (all grades), n patients (0.2–6.4 mg (n=21)) | Hypertension (all grades), n patients (0.2–6.4 mg (n=21)) | Abdominal pain (all grades), n patients (12–20 mg (n=30)) | Headache (all grades), n patients (12–20 mg (n=30)) | Hypertension Grade 1, n patients (12–20 mg (n=30)) | Proteinuria Grade 3, n patients (12–20 mg (n=30))
12: Diarrhoea (all grades), n patients (25 mg (n=24)) | Hypertension (all grades), n patients (12–20 mg (n=30))
17%: Anorexia (all grades), % of patients (12–20 mg (n=30)) | Lethargy (all grades), % of patients (12–20 mg (n=30)) | Nausea (all grades), % of patients (12–20 mg (n=30)) | Anorexia (all grades), % of patients (Total (n=82)) | Constipation (all grades), % of patients (Total (n=82))
15: Hypertension (all grades), n patients (25 mg (n=24)) | Stomatitis (all grades), n patients (25 mg (n=24)) | Fatigue (all grades), n patients (Total (n=82)) | Proteinuria Grade 2, n patients (Total (n=82))
10%: Anorexia (all grades), % of patients (0.2–6.4 mg (n=21)) | Constipation (all grades), % of patients (0.2–6.4 mg (n=21)) | Fatigue (all grades), % of patients (0.2–6.4 mg (n=21)) | Hypertension (all grades), % of patients (0.2–6.4 mg (n=21)) | Constipation (all grades), % of patients (12–20 mg (n=30)) | Dry skin (all grades), % of patients (12–20 mg (n=30)) | Hypertension Grade 3, % of patients (12–20 mg (n=30)) | Vomiting (all grades), % of patients (12–20 mg (n=30))
4%: Hypertension Grade 1, % of patients (25 mg (n=24))
26: Stomatitis (all grades), n patients (Total (n=82))
14%: Constipation (all grades), % of patients (32 mg (n=7)) | Dry skin (all grades), % of patients (32 mg (n=7)) | Fatigue (all grades), % of patients (32 mg (n=7)) | Proteinuria Grade 2, % of patients (32 mg (n=7)) | Vomiting (all grades), % of patients (32 mg (n=7)) | Lethargy (all grades), % of patients (0.2–6.4 mg (n=21)) | Proteinuria (all grades), % of patients (0.2–6.4 mg (n=21)) | Proteinuria Grade 2, % of patients (0.2–6.4 mg (n=21))
22%: Dysphonia (all grades), % of patients (Total (n=82)) | Hypertension Grade 2, % of patients (Total (n=82))
2%: Dose reduction because of stomatitis, % of patients (all doses)
28: Diarrhoea (all grades), n patients (Total (n=82))
